Data reported in ChEMBL document CHEMBL4190389, “Synthesis and activity of di- or trisubstituted N-(phenoxyalkyl)- or N-{2-[2-(phenoxy)ethoxy]ethyl}piperazine derivatives on the central nervous system” (Bioorg Med Chem Lett, 2018).
Activity calls are given as the source filed them. The calls are words filed in the database; no cut-off is given here.

Tests used:
Mus musculus [1] = test: Antidepressant-like activity in Albino Swiss CD-1 mouse assessed as immobility time at 10 mg/kg, ip administered 30 mins prior to test measured for last 4 mins of 6 mins observation by forced swim test (reference value: 153.9 to 201.9 secs); assay type: functional
[2] = biological target: T1, 5-hydroxytryptamine receptor 2A (Homo sapiens, UniProt P28223); test: Antagonist activity at human 5-HT2A receptor expressed in CHO-K1 cells co-expressing Galpha16 assessed as decrease in serotonin calcium mobilization preincubated for 30 mins followed by serotonin challenge measured for 30 secs by aequorin-derived luminescence assay; assay type: functional, cell-based
Mus musculus [3] = test: Anticonvulsant activity in ip dosed Albino Swiss CD-1 mouse assessed as dose required to protect against 50 Hz current-induced seizure; assay type: functional; details: Swiss CD-1, ip
[4] = Protection index, ratio of TD50 for motor impairment in ip dosed Swiss albino CD-1 mouse to ED50 for protection against 50 Hz current-induced seizures in ip dosed Swiss albino CD-1 mouse; assay type: toxicity, organism-based, Swiss CD-1; details: in vivo, read-out: Ratio TD50/ED50
[5] = biological target: T2, Alpha-1A adrenergic receptor (Homo sapiens, UniProt P35348); test: Displacement of [3H]prazosin from recombinant human alpha1 adrenoceptor expressed in CHO cell membranes after 30 mins by liquid scintillation counting method
T2 sequence (P35348 whole entry): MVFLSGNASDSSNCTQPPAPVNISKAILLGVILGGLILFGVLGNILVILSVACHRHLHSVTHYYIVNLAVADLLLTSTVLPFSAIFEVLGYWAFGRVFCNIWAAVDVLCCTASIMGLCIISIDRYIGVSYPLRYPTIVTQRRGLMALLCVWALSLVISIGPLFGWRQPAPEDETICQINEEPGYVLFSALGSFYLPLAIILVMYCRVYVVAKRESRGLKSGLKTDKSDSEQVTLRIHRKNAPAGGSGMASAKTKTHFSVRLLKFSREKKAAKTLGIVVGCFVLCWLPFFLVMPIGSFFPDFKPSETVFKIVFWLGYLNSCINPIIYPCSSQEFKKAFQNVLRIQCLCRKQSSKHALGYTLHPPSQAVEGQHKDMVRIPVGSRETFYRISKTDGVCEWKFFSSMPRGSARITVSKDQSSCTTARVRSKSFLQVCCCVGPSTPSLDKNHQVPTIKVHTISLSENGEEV

D(2) dopamine receptor [6] = biological target: T3, D(2) dopamine receptor (Homo sapiens, UniProt P14416); test: Agonist activity at human D2 receptor expressed in CHO-K1 cells co-expressing Galphaqi5 assessed as increase apomorphine-induced calcium mobilization measured for 30 secs by aequorin-derived luminescence assay relative to apomorphine; assay type: functional, cell-based
[7] = biological target: T4, 5-hydroxytryptamine receptor 7 (Homo sapiens, UniProt P34969); test: Antagonist activity at human 5-HT7 receptor expressed in CHO-K1 cells assessed as decrease in serotonin-induced cAMP level after 1 hr by TR-FRET assay relative to control; assay type: functional, cell-based
[8] = biological target: 5-hydroxytryptamine receptor 6 (Homo sapiens, UniProt P50406); test: Displacement of [3H]LSD from recombinant human 5-HT6 receptor expressed in CHO cells cell membranes after 60 mins by liquid scintillation counting method
[9] = biological target: T1, 5-hydroxytryptamine receptor 2A; test: biochemical; assay type: cell-based, HEK293
Mus musculus [10] = test: Antidepressant-like activity in Albino Swiss CD-1 mouse assessed as immobility time at 5 mg/kg, ip administered 30 mins prior to test measured for last 4 mins of 6 mins observation by forced swim test (reference value: 153.9 to 201.9 secs); assay type: functional
D(2) dopamine receptor [11] = biological target: T3, D(2) dopamine receptor; test: Antagonist activity at human D2 receptor expressed in CHO-K1 cells co-expressing Galphaqi5 assessed as decrease in apomorphine-induced calcium mobilization preincubated for 30 mins followed by apomorphine challenge measured for 30 secs by aequorin-derived luminescence assay; assay type: functional, cell-based
[12] = biological target: T5, 5-hydroxytryptamine receptor 1A (Homo sapiens, UniProt P08908); test: (§1) Antagonist activity at human 5-HT1A receptor expressed in CHO-K1 cells co-expressing Galpha16 assessed as decrease in serotonin calcium mobilization preincubated for 25 mins followed by serotonin challenge measured for 30 secs by aequorin-derived luminescence assay; assay type: functional, cell-based
T5 sequence (P08908 whole entry): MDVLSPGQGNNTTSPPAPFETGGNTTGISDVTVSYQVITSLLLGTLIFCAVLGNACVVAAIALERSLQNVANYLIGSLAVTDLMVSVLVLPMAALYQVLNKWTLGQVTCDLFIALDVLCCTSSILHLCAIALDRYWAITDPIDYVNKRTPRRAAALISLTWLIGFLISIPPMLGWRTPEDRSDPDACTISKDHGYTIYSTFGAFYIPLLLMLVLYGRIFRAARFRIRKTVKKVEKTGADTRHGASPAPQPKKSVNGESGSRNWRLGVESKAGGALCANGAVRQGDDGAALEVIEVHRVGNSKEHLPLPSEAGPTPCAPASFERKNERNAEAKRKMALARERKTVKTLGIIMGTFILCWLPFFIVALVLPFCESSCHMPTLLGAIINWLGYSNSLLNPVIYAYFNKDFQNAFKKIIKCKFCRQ

[13] = biological target: T6, 5-hydroxytryptamine receptor 1A (Homo sapiens) (UniProt P08908); test: as §1; assay type: functional, cell-based
T6 sequence (whole entry): T5 sequence (P08908 whole entry)

Mus musculus [14] = test: Toxicity in Albino Swiss CD-1 mouse assessed as death at 20 to 40 mg/kg, ip; assay type: organism-based; details: in vivo
Outline: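 Deaths counted in mice during maximal electroshock (MES) seizure testing after i.p. dosing, 6 mice per dose (3 or 1 at some top doses); recorded as number dead/number tested alongside protection and rotarod motor impairment (10 rpm); untreated control group included.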

Mus musculus [15] = test: Toxicity in Albino Swiss CD-1 mouse assessed as effect on locomotory activity at 1.25 to 5 mg/kg, ip administered for 30 mins prior to test measured for 1 min; assay type: organism-based; details: in vivo
[16] = biological target: T5, 5-hydroxytryptamine receptor 1A; test: Displacement of [3H]8-OH-DPAT from recombinant human 5-HT1A receptor expressed in HEK293 cell membranes after 60 mins by liquid scintillation counting method
[17] = biological target: T6, 5-hydroxytryptamine receptor 1A (Homo sapiens); test: Antagonist activity at human 5-HT1A receptor expressed in CHO-K1 cells co-expressing Galpha16 assessed as decrease in serotonin-induced calcium mobilization preincubated for 25 mins followed by serotonin challenge measured for 30 secs by aequorin-derived luminescence assay relative to control; assay type: functional, cell-based
[18] = biological target: T6, 5-hydroxytryptamine receptor 1A (Homo sapiens); test: Agonist activity at human 5-HT1A receptor expressed in CHO-K1 cells co-expressing Galpha16 assessed as increase in calcium mobilization measured for 30 secs by aequorin-derived luminescence assay relative to serotonin; assay type: functional, cell-based
Mus musculus [19] = test: Anxiolytic-like activity in Albino Swiss CD-1 mouse assessed as increase in number of punished crossings at 2.5 mg/kg, ip administered for 30 mins prior to test measured for 1 min by four-plate test; assay type: functional, organism-based
Outline: (§2)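 Four-plate test in mice, i.p., 30 min before test; vehicle 0.9% NaCl; doses 1.25–10 mg/kg; number of punished crossings counted; mean ± SEM, n = 8–10 mice per group; ANOVA F statistics.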

D(2) dopamine receptor [20] = biological target: T3, D(2) dopamine receptor; test: Displacement of [3H]methylspiperonee from recombinant human D2 receptor expressed in HEK293 cells cell membranes after 60 mins by liquid scintillation counting method
[21] = Neurotoxicity in ip dosed Albino Swiss CD-1 mouse assessed as minimum dose required to induce motor impairment treated 30 mins prior to test by rotarod test; assay type: toxicity, organism-based; details: in vivo
[22] = biological target: T4, 5-hydroxytryptamine receptor 7; test: Antagonist activity at human 5-HT7 receptor expressed in CHO-K1 cells assessed as decrease in serotonin-induced cAMP level after 1 hr by TR-FRET assay; assay type: functional, cell-based
[23] = biological target: T4, 5-hydroxytryptamine receptor 7; test: biochemical; assay type: cell-based, CHO
[24] = biological target: T4, 5-hydroxytryptamine receptor 7; test: Agonist activity at human 5-HT7 receptor expressed in CHO-K1 cells assessed as increase in serotonin-induced cAMP level after 1 hr by TR-FRET assay relative to serotonin; assay type: functional, cell-based
Mus musculus [25] = test: Anxiolytic-like activity in Albino Swiss CD-1 mouse assessed as increase in number of punished crossings at 5 mg/kg, ip administered for 30 mins prior to test measured for 1 min by four-plate test; assay type: functional, organism-based; outline: as §2
Mus musculus [26] = test: Antidepressant-like activity in Albino Swiss CD-1 mouse assessed as immobility time at 20 mg/kg, ip administered 30 mins prior to test measured for last 4 mins of 6 mins observation by forced swim test (reference value: 153.9 to 201.9 secs); assay type: functional
Mus musculus [27] = test: Toxicity in Albino Swiss CD-1 mouse assessed as effect on locomotory activity at 5 to 10 mg/kg, ip administered for 30 mins prior to test measured for 1 min; assay type: organism-based; details: in vivo
Outline: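 Mice dosed i.p. 30 min before test; vehicle groups received 0.9% NaCl. Spontaneous locomotion scored as number of crossings during a 1-min session. Each dose compared with its own vehicle group by Student t-test; mean ± SEM, n = 8–10 mice per group.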

D(2) dopamine receptor [28] = biological target: T3, D(2) dopamine receptor; test: Agonist activity at human D2 receptor expressed in CHO-K1 cells co-expressing Galphaqi5 assessed as increase in calcium mobilization measured for 30 secs by aequorin-derived luminescence assay; assay type: functional, cell-based
Mus musculus [29] = test: Anxiolytic-like activity in Albino Swiss CD-1 mouse assessed as increase in number of punished crossings at 5 to 10 mg/kg, ip administered for 30 mins prior to test measured for 1 min by four-plate test; assay type: functional, organism-based; outline: as §2

T1 sequence (P28223 whole entry): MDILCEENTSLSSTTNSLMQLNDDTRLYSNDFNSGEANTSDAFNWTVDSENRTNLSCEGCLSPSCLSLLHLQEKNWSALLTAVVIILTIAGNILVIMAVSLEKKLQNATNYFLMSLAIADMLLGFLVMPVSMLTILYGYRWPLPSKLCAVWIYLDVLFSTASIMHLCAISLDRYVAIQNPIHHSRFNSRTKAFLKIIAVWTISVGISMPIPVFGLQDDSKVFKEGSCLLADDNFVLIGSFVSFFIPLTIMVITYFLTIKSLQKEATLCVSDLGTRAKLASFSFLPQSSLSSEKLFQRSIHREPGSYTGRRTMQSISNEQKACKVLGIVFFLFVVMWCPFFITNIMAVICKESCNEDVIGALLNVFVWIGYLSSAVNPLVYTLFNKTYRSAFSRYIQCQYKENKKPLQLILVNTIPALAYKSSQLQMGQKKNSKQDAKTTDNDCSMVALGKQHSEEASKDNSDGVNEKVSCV
T4 sequence (P34969 whole entry): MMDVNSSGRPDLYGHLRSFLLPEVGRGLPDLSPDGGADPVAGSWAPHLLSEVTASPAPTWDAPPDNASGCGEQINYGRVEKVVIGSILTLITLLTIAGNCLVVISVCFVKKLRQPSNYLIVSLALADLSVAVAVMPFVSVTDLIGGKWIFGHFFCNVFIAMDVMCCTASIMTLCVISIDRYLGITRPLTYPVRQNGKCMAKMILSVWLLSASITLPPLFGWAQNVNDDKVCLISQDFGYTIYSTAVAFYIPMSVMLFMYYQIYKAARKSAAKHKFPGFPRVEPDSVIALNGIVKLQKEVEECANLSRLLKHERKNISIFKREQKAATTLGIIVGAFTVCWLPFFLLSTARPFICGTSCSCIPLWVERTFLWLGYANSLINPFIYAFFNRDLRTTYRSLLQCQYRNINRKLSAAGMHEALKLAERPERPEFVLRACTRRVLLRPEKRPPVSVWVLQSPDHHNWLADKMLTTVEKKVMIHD
T3 sequence (P14416 whole entry): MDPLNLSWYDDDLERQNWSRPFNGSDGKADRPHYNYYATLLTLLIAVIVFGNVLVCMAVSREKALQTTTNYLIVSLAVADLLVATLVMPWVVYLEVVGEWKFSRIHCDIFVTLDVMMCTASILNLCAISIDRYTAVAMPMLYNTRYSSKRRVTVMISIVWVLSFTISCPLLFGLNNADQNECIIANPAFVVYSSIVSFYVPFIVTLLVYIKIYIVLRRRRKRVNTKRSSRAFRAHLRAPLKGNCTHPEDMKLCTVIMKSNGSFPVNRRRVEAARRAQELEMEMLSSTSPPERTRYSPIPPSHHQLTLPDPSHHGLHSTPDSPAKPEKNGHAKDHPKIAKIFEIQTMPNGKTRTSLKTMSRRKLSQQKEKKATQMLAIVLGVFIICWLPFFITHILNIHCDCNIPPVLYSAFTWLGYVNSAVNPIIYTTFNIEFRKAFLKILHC
5-hydroxytryptamine receptor 6, sequence (P50406 whole entry): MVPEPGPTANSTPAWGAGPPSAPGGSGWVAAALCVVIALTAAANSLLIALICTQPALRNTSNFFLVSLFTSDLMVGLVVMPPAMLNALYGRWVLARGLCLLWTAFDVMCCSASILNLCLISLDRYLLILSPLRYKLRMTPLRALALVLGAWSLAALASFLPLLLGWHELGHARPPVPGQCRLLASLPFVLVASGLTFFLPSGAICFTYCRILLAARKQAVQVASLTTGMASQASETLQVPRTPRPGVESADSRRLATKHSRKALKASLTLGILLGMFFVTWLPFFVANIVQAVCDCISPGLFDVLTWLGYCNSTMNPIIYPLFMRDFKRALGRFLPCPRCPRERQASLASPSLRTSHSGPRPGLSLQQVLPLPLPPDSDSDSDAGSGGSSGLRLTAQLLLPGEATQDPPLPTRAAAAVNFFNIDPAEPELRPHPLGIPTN

## COc1ccccc1N1CCN(CCOCCOc2c(C)cc(C)cc2C)CC1.Cl.Cl
Mus musculus [1]
  Time: 131.3 s
[2]
  IC50: 18200 nM
Mus musculus [3]
  ED50: 26.3 mg/kg
[4]
  selectivity ratio: 1.19
[5]
  Ki: 15 nM
D(2) dopamine receptor [6]
  Emax: 1%
[7]
  Emax: 3%
[8]
  Ki: 2430 nM
[9]
  Ki: 245 nM
Mus musculus [10]
  Time: 138.5 s
D(2) dopamine receptor [11]
  IC50: 82 nM
  Kb: 24.4 nM
[12]
  IC50: 56.8 nM
[13]
  Kb: 13.9 nM
Mus musculus [14]
  Activity: Non-Toxic
Mus musculus [15]
  Activity: Non-Toxic
[16]
  Ki: 5 nM
[17]
  Emax: 20%
[18]
  Emax: 3%
Mus musculus [19]
  Activity: Active
D(2) dopamine receptor [20]
  Ki: 189 nM
[21]
  TD50 at 0.5 h: 31.5 mg/kg
[22]
  IC50: 1840 nM
  Kb: 783 nM
[23]
  Ki: 70 nM
[24]
  Emax: 11%
Mus musculus [25]
  Activity: Active
Mus musculus [26]
  Time: 150.6 s

## Cc1cc(OCCCN2CCN(c3ccccc3)CC2)ccc1Cl.Cl.Cl
Mus musculus [1]
  Time: 188.9 s
[2]
  IC50: 85800 nM
[5]
  Ki: 93 nM
D(2) dopamine receptor [6]
  Emax: 48%
Mus musculus [27]
  Activity: Non-Toxic
[7]
  Emax: 15%
[8]
  Ki: > 5000 nM
[9]
  Ki: 76 nM
Mus musculus [10]
  Time: 189.1 s
D(2) dopamine receptor [28]
  EC50: 757 nM
[12]
  IC50: 291 nM
[13]
  Kb: 71.5 nM
[16]
  Ki: 20 nM
[17]
  Emax: 6%
[18]
  Emax: 11%
Mus musculus [29]
  Activity: inactive
D(2) dopamine receptor [20]
  Ki: 299 nM
[22]
  IC50: 5790 nM
  Kb: 2460 nM
[23]
  Ki: 90 nM
[24]
  Emax: 11%
Mus musculus [26]
  Time: 172.1 s
